Measured values reported in ChEMBL document CHEMBL3526048, “In vitro metabolism of rivoglitazone, a novel peroxisome proliferator-activated receptor γ agonist, in rat, monkey, and human liver microsomes and freshly isolated hepatocytes” (Drug Metab Dispos, 2011).

Tests used:
Cytochrome P450 1A2 = biological target: T1, Cytochrome P450 1A2 (Homo sapiens, UniProt P05177); assay: Activity of human CYP1A2 expressed in microsomes isolated from baculovirus infected insect cell assessed as enzyme-mediated 2-amino-3-((1-carboxy-2-(4-((6-methoxy-1-methyl-1H-benzo[d]imidazol-2-yl)methoxy)phenyl)ethyl)disulfanyl)propanoic acid formation at 20 uM after 2 hrs by radio-HPLC/LC-MS/MS analysis; type: ADME
T1 sequence (P05177 whole entry): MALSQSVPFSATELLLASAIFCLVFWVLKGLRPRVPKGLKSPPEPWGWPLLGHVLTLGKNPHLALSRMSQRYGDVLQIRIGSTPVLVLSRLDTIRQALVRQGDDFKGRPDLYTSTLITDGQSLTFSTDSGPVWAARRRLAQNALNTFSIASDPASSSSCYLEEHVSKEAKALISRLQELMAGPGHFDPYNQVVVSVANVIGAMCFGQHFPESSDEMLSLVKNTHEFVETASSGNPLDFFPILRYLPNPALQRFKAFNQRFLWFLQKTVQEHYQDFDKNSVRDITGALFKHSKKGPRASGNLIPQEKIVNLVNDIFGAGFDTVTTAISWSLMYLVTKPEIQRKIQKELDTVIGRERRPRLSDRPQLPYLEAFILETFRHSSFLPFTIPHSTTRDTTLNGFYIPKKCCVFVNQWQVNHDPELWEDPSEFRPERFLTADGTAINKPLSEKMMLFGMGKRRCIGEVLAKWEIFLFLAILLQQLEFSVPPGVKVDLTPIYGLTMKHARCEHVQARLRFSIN
Method in brief: (§1)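 Baculovirus/insect-cell microsomes expressing single human CYPs, 1 mg/ml protein, with 50 mM potassium phosphate (pH 7.4) or 100 mM Tris-HCl (pH 7.5). NADPH-generating system: 2 mM NADP⁺, 20 mM glucose 6-phosphate, 2 units/ml G6PDH, 10 mM MgCl₂. [¹⁴C]rivoglitazone at 20 μM, 2 h at 37°C with shaking. Control used insect-cell control supersomes. Stopped with acetonitrile; supernatant concentrated under nitrogen; metabolites analysed by radio-HPLC, LC-MS and LC-MS/MS.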

Cytochrome P450 2D6 = Cytochrome P450 2D6 (Homo sapiens, UniProt P10635); assay: Activity of human CYP2D6 expressed in microsomes isolated from baculovirus infected insect cell assessed as enzyme-mediated 5-(4-((6-methoxy-1H-benzo[d]imidazol-2-yl)methoxy)benzyl)thiazolidine-2,4-dione formation at 20 uM after 2 hrs by radio-HPLC/LC-MS/MS analysis in presence of NADPH-generating system and NADPH-generating system/SAM; type: ADME
Cytochrome P450 2C8 = biological target: T2, Cytochrome P450 2C8 (Homo sapiens, UniProt P10632); assay: Activity of human CYP2C8 expressed in microsomes isolated from baculovirus infected insect cell assessed as enzyme-mediated 2-mercapto-3-(4-((6-methoxy-1-methyl-1H-benzo[d]imidazol-2-yl)methoxy)phenyl)propanamide formation at 20 uM after 2 hrs by radio-HPLC/LC-MS/MS analysis in presence of NADPH-generating system and NADPH-generating system/SAM; type: ADME; method in brief: as §1
T2 sequence (P10632 whole entry): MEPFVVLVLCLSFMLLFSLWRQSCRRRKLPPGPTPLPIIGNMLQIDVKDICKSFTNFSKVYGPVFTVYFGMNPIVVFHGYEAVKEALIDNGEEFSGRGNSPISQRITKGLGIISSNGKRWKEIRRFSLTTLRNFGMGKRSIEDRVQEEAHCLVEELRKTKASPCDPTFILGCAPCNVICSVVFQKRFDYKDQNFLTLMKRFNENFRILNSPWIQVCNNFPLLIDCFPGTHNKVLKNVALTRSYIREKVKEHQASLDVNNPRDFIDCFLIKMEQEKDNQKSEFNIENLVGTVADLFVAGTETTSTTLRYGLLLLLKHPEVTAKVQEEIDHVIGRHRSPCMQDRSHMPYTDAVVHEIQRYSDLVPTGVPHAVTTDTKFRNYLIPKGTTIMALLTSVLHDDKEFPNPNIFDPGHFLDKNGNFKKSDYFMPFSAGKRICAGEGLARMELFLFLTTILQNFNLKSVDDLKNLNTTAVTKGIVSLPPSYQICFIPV

[1] = Drug metabolism in monkey hepatocytes assessed as formation of 2-amino-3-((1-carboxy-2-(4-((6-methoxy-1-methyl-1H-benzo[d]imidazol-2-yl)methoxy)phenyl)ethyl)disulfanyl)propanoic acid at 30 uM after 3 hrs by radio-HPLC/LC-MS/MS analysis; conditions: cynomolgus monkey
[2] = Drug metabolism in cynomolgus monkey liver microsomes assessed as formation of 5-hydroxy-5-(4-((6-methoxy-1-methyl-1H-benzo[d]imidazol-2-yl)methoxy)benzyl)thiazolidine-2,4-dione at 20 uM after 2 hrs by radio-HPLC/LC-MS/MS analysis in presence of NADPH-generating system and NADPH-generating system/SAM; type: ADME, Macaca fascicularis
Cytochrome P450 2C9 = Cytochrome P450 2C9 (Homo sapiens, UniProt P11712); assay: Activity of human CYP2C9 expressed in microsomes isolated from baculovirus infected insect cell assessed as enzyme-mediated 3-(4-((6-methoxy-1-methyl-1H-benzo[d]imidazol-2-yl)methoxy)phenyl)-2-(methylthio)propanamide formation at 20 uM after 2 hrs by radio-HPLC/LC-MS/MS analysis in presence of NADPH-generating system/SAM; type: ADME
Cytochrome P450 3A5 = Cytochrome P450 3A5 (Homo sapiens, UniProt P20815); assay: Activity of human CYP3A5 expressed in microsomes isolated from baculovirus infected insect cell assessed as enzyme-mediated 2-hydroxy-3-(4-((6-methoxy-1-methyl-1H-benzo[d]imidazol-2-yl)methoxy)phenyl)propanamide formation at 20 uM after 2 hrs by radio-HPLC/LC-MS/MS analysis in presence of NADPH-generating system and NADPH-generating system/SAM; type: ADME
Method in brief: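 cDNA-expressed human CYP3A5 in baculovirus-insect-cell microsomes (1 mg/ml protein) was incubated with [¹⁴C]rivoglitazone (20 μM) in 50 mM potassium phosphate (pH 7.4) or 100 mM Tris-HCl (pH 7.5). NADPH-generating system: 2 mM NADP⁺, 20 mM glucose 6-phosphate, 2 units/ml G6PDH, 10 mM MgCl₂. Incubation ran 2 h at 37°C with shaking; insect-cell control supersomes served as control. Acetonitrile stop, supernatant concentrated, then radio-HPLC, LC-MS and LC-MS/MS.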

[3] = Drug metabolism in human hepatocytes assessed as formation of 2-mercapto-3-(4-((6-methoxy-1-methyl-1H-benzo[d]imidazol-2-yl)methoxy)phenyl)propanamide at 30 uM after 3 hrs by radio-HPLC/LC-MS/MS analysis in presence of NADPH-generating system and NADPH-generating system/SAM; type: ADME, cell-based, Hepatocyte
Liver microsome = assay: Drug metabolism in human liver microsomes assessed as formation of 2-hydroxy-3-(4-((6-methoxy-1-methyl-1H-benzo[d]imidazol-2-yl)methoxy)phenyl)propanamide at 20 uM after 2 hrs by radio-HPLC/LC-MS/MS analysis in presence of NADPH-generating system and NADPH-generating system/SAM; type: ADME

Measured: Drug metabolism

Cytochrome P450 2C9, sequence (P11712 whole entry): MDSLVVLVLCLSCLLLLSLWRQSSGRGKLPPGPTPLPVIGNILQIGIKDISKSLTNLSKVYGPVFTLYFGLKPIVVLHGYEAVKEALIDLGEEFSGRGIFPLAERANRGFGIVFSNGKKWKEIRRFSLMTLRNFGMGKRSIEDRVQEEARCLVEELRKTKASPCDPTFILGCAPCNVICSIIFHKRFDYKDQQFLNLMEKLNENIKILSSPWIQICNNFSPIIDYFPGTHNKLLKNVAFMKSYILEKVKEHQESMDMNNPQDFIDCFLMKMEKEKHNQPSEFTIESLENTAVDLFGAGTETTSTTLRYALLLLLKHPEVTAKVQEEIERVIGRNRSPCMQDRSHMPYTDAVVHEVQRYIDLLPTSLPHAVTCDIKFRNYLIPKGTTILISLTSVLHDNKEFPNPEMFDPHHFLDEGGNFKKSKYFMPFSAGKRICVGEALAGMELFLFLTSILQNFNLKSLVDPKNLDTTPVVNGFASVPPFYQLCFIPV
Cytochrome P450 3A5, sequence (P20815 whole entry): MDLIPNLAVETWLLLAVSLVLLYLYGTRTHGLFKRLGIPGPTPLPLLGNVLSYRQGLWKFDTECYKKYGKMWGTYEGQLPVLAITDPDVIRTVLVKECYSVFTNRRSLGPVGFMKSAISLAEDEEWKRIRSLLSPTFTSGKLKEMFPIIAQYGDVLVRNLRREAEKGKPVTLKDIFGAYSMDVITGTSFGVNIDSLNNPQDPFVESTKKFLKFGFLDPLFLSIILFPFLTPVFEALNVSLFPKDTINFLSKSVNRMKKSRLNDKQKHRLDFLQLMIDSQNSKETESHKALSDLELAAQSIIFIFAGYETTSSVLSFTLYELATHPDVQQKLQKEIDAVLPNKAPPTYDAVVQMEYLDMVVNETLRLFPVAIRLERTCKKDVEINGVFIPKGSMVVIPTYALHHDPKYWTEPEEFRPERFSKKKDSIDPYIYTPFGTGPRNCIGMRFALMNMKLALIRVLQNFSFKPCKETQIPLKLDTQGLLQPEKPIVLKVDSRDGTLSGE
Cytochrome P450 2D6, sequence (P10635 whole entry): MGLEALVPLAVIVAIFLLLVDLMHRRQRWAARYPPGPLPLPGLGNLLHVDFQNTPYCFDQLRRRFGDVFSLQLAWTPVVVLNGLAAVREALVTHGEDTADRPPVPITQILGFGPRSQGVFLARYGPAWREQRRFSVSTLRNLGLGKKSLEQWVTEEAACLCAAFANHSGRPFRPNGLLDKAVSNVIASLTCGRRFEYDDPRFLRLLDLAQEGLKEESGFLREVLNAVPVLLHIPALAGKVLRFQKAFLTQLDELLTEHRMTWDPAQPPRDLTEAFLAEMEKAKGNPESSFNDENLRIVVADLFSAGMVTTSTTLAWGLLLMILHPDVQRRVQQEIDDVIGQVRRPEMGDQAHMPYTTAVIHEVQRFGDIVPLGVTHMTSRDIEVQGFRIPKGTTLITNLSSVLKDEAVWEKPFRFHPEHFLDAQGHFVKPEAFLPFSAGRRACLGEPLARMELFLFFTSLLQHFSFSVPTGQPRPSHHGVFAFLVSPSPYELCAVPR

COc1ccc2nc(COc3ccc(C[14CH]4SC(=O)NC4=O)cc3)n(C)c2c1.Cl (racemic)
metabolite_detected: Cytochrome P450 2D6 | Cytochrome P450 2C8 | [2] | Cytochrome P450 3A5 | Liver microsome
metabolite_not_detected: Cytochrome P450 1A2 | [1] | Cytochrome P450 2C9 | [3]
